Data set [1] in a line: Displacement of [Phe13,125I]Tyr19]-MCH from human MCHR1 E4Q/A5T double mutant expressed in HEK293 cells by TopCount scintillation counting method. It is filed as cell-based.
The nature of data set [2]: Lipophilicity, log P of the compound at pH 7 by HPLC analysis. It is filed as physicochemical. The note with it: buffer. The method in brief: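 LogP determined by HPLC at pH 7.0.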
A short description of data set [3]: Protein binding in Sprague-Dawley rat plasma at 10 mg/kg, po qd for 4 days. It is filed as ADME, organism-based. Particulars: read-out: PPB.
Data set [4] in a line: Plasma concentration in Sprague-Dawley rat at 10 mg/kg, po measured after 8 hrs. Type of data set: ADME, organism-based. The method in brief:
(§1)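 SD rats given 10 mg/kg orally as parent or glycine prodrug (prodrug dose adjusted to parent), in 0.5% Methocel/0.1% Tween 80/99.4% water. Plasma and brain levels of parent measured 8 h post dose, n = 2; 0–8 h plasma AUC also determined.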

Data set [5] can be described thus: Solubility of the compound in phosphate buffer at pH 6.4. Type of data set: physicochemical. The method in brief: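 Solubility of parent compounds and prodrugs measured in 50 mM phosphate buffer, pH 6.4.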
Data set [6] in a line: Drug uptake in Sprague-Dawley rat brain at 10 mg/kg, po measured after 8 hrs. It is filed as ADME, organism-based. The note with it: read-out: Drug uptake. The method in brief: (§2)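 Sprague-Dawley rats dosed orally once at 10 mg/kg as parent or glycinate prodrug (prodrug dose adjusted to parent), vehicle 0.5% Methocel/0.1% Tween 80/99.4% water; parent compound measured in brain 8 h post dose, n = 2.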

A short description of data set [7]: AUC in Sprague-Dawley rat at 10 mg/kg, po measured after 8 hrs. Particulars: in vivo. Further details: time < 8 hr, dose 10 mg/kg, route oral. Type of data set: ADME, organism-based.
Data set [8] can be described thus: Metabolic stability in rat liver microsomes assessed as compound remaining at 3 uM measured after 10 min. It is filed as ADME. Particulars: read-out: Stability. The method in brief:
(§3)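 Test compound at 3.0 µM incubated with liver microsomes for 10 minutes; read-out is percent of parent remaining.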

The nature of data set [9]: Metabolic stability in human liver microsomes assessed as compound remaining at 3 uM measured after 10 min. Particulars: read-out: Stability. Type of data set: ADME. The method in brief: as §3
The nature of data set [10]: Metabolic stability in mouse liver microsomes assessed as compound remaining at 3 uM measured after 10 min. It is filed as ADME. Particulars: read-out: Stability. The method in brief:
as §3

Data set [11] can be described thus: Drug uptake in Sprague-Dawley rat brain assessed as parent compound level at 10 mg/kg, po measured after 8 hrs. Type of data set: ADME, organism-based. The note with it: read-out: Drug uptake. The method in brief:
as §2

Data set [12] in a line: Protein binding in rat plasma assessed as unbound fraction. Type of data set: ADME, cell-free. The method in brief: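 Plasma protein binding reported as % free drug in rat, DIO rat, dog, cynomolgus monkey, rabbit and human plasma.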
The nature of data set [13]: Plasma concentration in Sprague-Dawley rat assessed as parent compound level at 10 mg/kg, po measured after 8 hrs. It is filed as ADME, organism-based. The method in brief:
as §1

Data set [14] is described as follows: Plasma concentration in Sprague-Dawley rat assessed as 6-(4-chlorophenyl)-3-(4-((3,3-difluoro-1-hydroxycyclobutyl)methoxy)-3-methoxyphenyl)thieno[3,2-d]pyrimidin-4(3H)-one level measured on day 4 post 20 hrs of last dosage. The method in brief: (§4)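 SD rats dosed orally once daily for 4 days at 3, 10 and 30 mg/kg, as glycine prodrug in 0.5% Methocel/0.1% Tween 80 vehicle. Parent plasma and brain levels taken on day 4 at 20 h; n = 8. Biliary lesions examined.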

A short description of data set [15]: AUC in Sprague-Dawley rat assessed as parent compound level at 10 mg/kg, po measured after 8 hrs. Type of data set: ADME, organism-based. Also on record: dose 10 mg/kg, time < 8 hr, route oral. Particulars: in vivo.
Data set [16] is described as follows: Drug level in Sprague-Dawley rat brain assessed as 6-(4-chlorophenyl)-3-(4-((3,3-difluoro-1-hydroxycyclobutyl)methoxy)-3-methoxyphenyl)thieno[3,2-d]pyrimidin-4(3H)-one level measured on day 4 post 20 hrs of last dosage. It is filed as ADME, tissue-based. The note with it: in vivo, read-out: Ct. The method in brief: (§5)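 Sub-chronic study in Sprague-Dawley rats: oral glycinate prodrug at 3, 10 and 30 mg/kg once daily for 4 days, vehicle 0.5% Methocel/0.1% Tween 80/99.4% water; parent compound measured in brain on day 4 at 20 h.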

For data set [17], the system named is Rattus norvegicus. The data set can be described thus: Antiobesity activity in DIO Sprague-Dawley rat assessed as body weight loss at 10 mg/kg, po qd for 4 days. It is filed as functional. The method in brief: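 Sprague-Dawley rats dosed orally once daily for 4 days at 3, 10 and 30 mg/kg (vehicle 0.5% Methocel/0.1% Tween 80/99.4% water), n = 8; body weight change from baseline versus vehicle-treated animals, value given for 10 mg/kg.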

Data set [18] is described as follows: Ratio of drug level in brain to plasma in Sprague-Dawley rat at 10 mg/kg, po measured after 8 hrs. Type of data set: ADME, organism-based. Particulars: brain and plasma, read-out: BPR. The method in brief:
as §1

The subject of data set [19] is Rattus norvegicus. The data set can be described thus: Toxicity in Sprague-Dawley rat assessed as incidence of biliary lesions at 30 mg/kg, po for 4 days. It is filed as organism-based. The note with it: in vivo, 96 h. The method in brief: as §4
The subject of data set [20] is Rattus norvegicus. The data set can be described thus: Antiobesity activity in DIO Sprague-Dawley rat model assessed as reduction in caloric intake at 10 mg/kg, po qd for 28 days relative to vehicle control. It is filed as functional. Also on record: scale not given: the % may be the effect or the level left.
Data set [21] deals with Rattus norvegicus. Briefly: Antiobesity activity in DIO Sprague-Dawley rat model assessed as reduction in body weight at 10 mg/kg, po qd for 28 days relative to vehicle control. Further details: scale not given: the % may be the effect or the level left. Type of data set: functional.
Data set [22] is described as follows: Drug level in Sprague-Dawley rat brain assessed as 6-(4-chlorophenyl)-3-(4-((3-hydroxyoxetan-3-yl)methoxy)-3-methoxyphenyl)thieno[3,2-d]pyrimidin-4(3H)-one level measured on day 4 post 20 hrs of last dosage. It is filed as ADME, tissue-based. The note with it: in vivo, read-out: Ct. The method in brief:
as §5

Data set [23] can be described thus: Plasma concentration in Sprague-Dawley rat assessed as 6-(4-chlorophenyl)-3-(4-((3-hydroxyoxetan-3-yl)methoxy)-3-methoxyphenyl)thieno[3,2-d]pyrimidin-4(3H)-one level measured on day 4 post 20 hrs of last dosage. The method in brief:
as §4

In the next data set the target is hERG (KCNH2) (Homo sapiens, UniProt Q12809). The data set can be described thus: Inhibition of human ERG at 1 uM by patch clamp assay. (In general: The patch-clamp technique gives a direct electrical read-out from membranes.)
Chain of hERG (KCNH2) (Q12809 whole entry): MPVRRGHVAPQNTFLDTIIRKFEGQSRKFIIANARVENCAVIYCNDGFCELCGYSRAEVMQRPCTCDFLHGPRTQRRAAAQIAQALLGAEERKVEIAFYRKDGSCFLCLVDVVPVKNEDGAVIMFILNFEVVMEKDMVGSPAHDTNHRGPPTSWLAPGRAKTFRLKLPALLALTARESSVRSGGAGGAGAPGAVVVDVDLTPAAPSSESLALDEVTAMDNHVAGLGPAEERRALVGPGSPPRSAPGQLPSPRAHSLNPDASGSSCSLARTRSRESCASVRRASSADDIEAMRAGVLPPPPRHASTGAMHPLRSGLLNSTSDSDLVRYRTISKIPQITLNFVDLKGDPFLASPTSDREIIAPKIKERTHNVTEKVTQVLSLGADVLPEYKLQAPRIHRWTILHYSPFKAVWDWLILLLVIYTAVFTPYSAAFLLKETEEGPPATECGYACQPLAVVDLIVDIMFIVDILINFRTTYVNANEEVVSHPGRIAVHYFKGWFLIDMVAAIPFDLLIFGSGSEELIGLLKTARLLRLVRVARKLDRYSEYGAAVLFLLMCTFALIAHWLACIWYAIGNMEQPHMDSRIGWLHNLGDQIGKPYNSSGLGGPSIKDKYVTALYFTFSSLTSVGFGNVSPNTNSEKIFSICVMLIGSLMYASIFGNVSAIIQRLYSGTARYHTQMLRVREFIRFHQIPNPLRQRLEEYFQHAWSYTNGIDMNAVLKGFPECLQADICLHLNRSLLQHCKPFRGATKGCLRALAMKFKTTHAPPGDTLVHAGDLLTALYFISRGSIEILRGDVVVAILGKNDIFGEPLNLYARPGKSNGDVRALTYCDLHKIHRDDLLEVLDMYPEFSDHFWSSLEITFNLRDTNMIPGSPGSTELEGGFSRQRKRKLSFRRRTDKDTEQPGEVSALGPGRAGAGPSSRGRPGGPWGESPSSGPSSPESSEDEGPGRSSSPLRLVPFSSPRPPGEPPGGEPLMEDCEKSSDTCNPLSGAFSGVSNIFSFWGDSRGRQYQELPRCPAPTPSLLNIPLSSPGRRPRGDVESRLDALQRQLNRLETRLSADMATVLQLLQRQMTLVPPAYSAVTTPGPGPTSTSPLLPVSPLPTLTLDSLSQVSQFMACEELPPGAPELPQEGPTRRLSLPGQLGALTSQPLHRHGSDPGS

Broadly, the Ki is a measure of affinity in units of concentration, obtained from inhibition or displacement. In [1], `COc1cc(-n2cnc3cc(-c4ccc(Cl)cc4)sc3c2=O)ccc1OCCN1CCCC1` displayed a Ki of 2.9 to 3.8 nM.
In general, logP refers to the decadic logarithm of the partition coefficient of the neutral form, usually between octanol and water. The term solubility denotes the concentration that dissolves in the medium under given conditions. In general, AUC refers to concentration integrated over time. In the case of `COc1cc(-n2cnc3cc(-c4ccc(Cl)cc4)sc3c2=O)ccc1OCC1(O)CCC1`, the affinity in data set [1] corresponds to a Ki of 9.8 nM. In [2], this compound displayed a logP of 4.7. For the same compound, in data set [3], the fraction unbound at 96 h was below 0.02. The concentration at 8 h was 6 nM in data set [4] and below 3 nM in data set [6]. In data set [5], the solubility was below 1 µg/mL. This compound also yielded an AUC at 8 h in data set [7] of 0.2 µM·h. For the same compound, the remaining at 10 min, 3 µM in data set [8] amounted to 24%.
In data set [1], `COc1cc(-n2cnc3cc(-c4ccc(Cl)cc4)sc3c2=O)ccc1OCC1(O)CCCC1` registered a Ki of 11.9 nM. The compound also yielded a logP in [2] of 4.7. Also, the fraction unbound at 96 h in [3] was below 0.02. In addition, in data set [5], the solubility was below 1 µg/mL. For the same compound, the values for the remaining at 10 min, 3 µM in data set [9] and in data set [8] were 73% and 14%, respectively.
In the case of `COc1cc(-n2cnc3cc(-c4ccc(Cl)cc4)sc3c2=O)ccc1OCC1(O)CCOCC1`, the Ki in data set [1] is 11.2 nM. In data set [2], this compound registered a log partition coefficient (logP) of 4.2. The fraction unbound at 96 h in data set [3] was below 0.02. Further, the concentration at 8 h is 29 nM in data set [4] and below 3 nM in data set [6]. The remaining at 10 min, 3 µM in data set [10] was 98%; in data set [9], 87%; in [8], 27%. This compound also showed a solubility in data set [5] below 1 µg/mL. In addition, the area under the curve (AUC) at 8 h in data set [7] is 0.4 µM·h.
As for `COc1cc(-n2cnc3cc(-c4ccc(Cl)cc4)sc3c2=O)ccc1OCC(C)(C)O`, in data set [2], the log partition coefficient (logP) stood at 4.5. In addition, the concentration at 8 h in data set [11] is 7800 nM; in data set [13], 3530 nM. Also, the remaining at 10 min, 3 µM worked out at 90% in [10], 100% in data set [9] and 98% in data set [8]. In addition, the Fu in [12] turned out to be 0.8%. In data set [5], this compound gave a solubility below 1 µg/mL.
Take `COc1cc(-n2cnc3cc(-c4ccc(Cl)cc4)sc3c2=O)ccc1OCC1(OC(=O)CN)CC(F)(F)C1`: the concentration in data set [14] amounted to 12800 nM; in data set [16], 7960 nM. The figures for the concentration at 8 h in data set [11] and in data set [13] were 11300 nM and 4500 nM, respectively. Moreover, the AUC in data set [15] was determined as 38.1 µM·h. This compound also had a solubility in data set [5] below 1 µg/mL. In the data set with Rattus norvegicus [17], the Activity was 6.4%. Also, the Kp at 8 h in [18] amounted to 2.5.
Turning to `COc1cc(-n2cnc3cc(-c4ccc(Cl)cc4)sc3c2=O)ccc1OCC(C)(C)OP(=O)(O)O`, the solubility in data set [5] is below 1 µg/mL.
Take `COc1cc(-n2cnc3cc(-c4ccc(Cl)cc4)sc3c2=O)ccc1OCC1(O)COC1`: the Ki in data set [1] was determined as 8.7 nM. Moreover, the logP in [2] was 3.8. In data set [3], the fraction unbound at 96 h is below 0.02. Further, the remaining at 10 min, 3 µM turned out to be 100% in [10], 100% in data set [9] and 47% in data set [8]. Also, in [5], the solubility was below 1 µg/mL. In addition, in the data set on Rattus norvegicus [19], the Activity is 40%.
Turning to `Cc1c(C(=O)NN2CCCCC2)nn(-c2ccc(Cl)cc2Cl)c1-c1ccc(Cl)cc1` [RIMONABANT], the Activity in the data set on Rattus norvegicus [20] turned out to be 27%; in the data set with Rattus norvegicus [21], 8.5%.
Turning to `COc1cc(-n2cnc3cc(-c4ccc(Cl)cc4)sc3c2=O)ccc1OCC1(OC(=O)CN)CC1`, the figures for the concentration at 8 h in [11] and in [13] were below 3 nM and 113 nM, respectively. Besides, the AUC in data set [15] stood at 5.9 µM·h.
For the compound `COc1cc(-n2cnc3cc(-c4ccc(Cl)cc4)sc3c2=O)ccc1OCC1(OC(=O)CN)COC1`, the concentration at 8 h turned out to be 1130 nM in data set [11] and 1160 nM in data set [13]. The area under the curve (AUC) in [15] came to 34.9 µM·h. In addition, the concentration is below 3 nM in data set [22] and 37 nM in [23]. Further, the Activity with Rattus norvegicus [17] was found to be 0%.
The term inhibition denotes the change of the read-out against control, counted positive when it falls. In [1], `COc1cc(-n2cnc3cc(-c4ccc(Cl)cc4)sc3c2=O)ccc1OC[C@@H](C)O` registered a Ki of 9.5 nM. 1 µM produced 43.8% inhibition against hERG (KCNH2).
As to `COc1cc(-n2cnc3cc(-c4ccc(Cl)cc4)sc3c2=O)ccc1OCC1(OC(=O)CN)CCC1`, the concentration at 8 h in data set [11] was below 3 nM; in [13], 15 nM. Also, in [15], the AUC turned out to be 1.3 µM·h. The compound also gave a solubility in data set [5] below 1 µg/mL.
For the compound `COc1cc(-n2cnc3cc(-c4ccc(Cl)cc4)sc3c2=O)ccc1OCC1(O)CC1`, the affinity in data set [1] corresponds to a Ki of 17.5 nM. In addition, the logP in data set [2] was found to be 4.1. For the same compound, the fraction unbound at 96 h in data set [3] is below 0.02. For the same compound, the remaining at 10 min, 3 µM in [10] was determined as 99%; in data set [9], 94%; in data set [8] it was 61%. Also, the solubility in data set [5] is below 1 µg/mL.
